Assay results reported in ChEMBL document CHEMBL6153064, “Structure-based discovery of novel diarylpyrimidines as potent and selective Non-Nucleoside reverse transcriptase inhibitors: From CH(CN)-Biphenyl-Diarylpyrimidines to CNNH2-Biphenyl-Diarylpyrimidines” (Eur J Med Chem, 2025).

Key:
[1] = test system: Human immunodeficiency virus 1; test: Antiviral activity against wild type HIV-1 IIIB infected in human MT4 cells […]; type: functional, organism-based; conditions: Human immunodeficiency virus 1, IIIB
[2] = Cytotoxicity against human MT4 cells by MTT assay; type: toxicity, cell-based
[3] = Selectivity index, ratio of CC50 for cytotoxicity against human MT4 cells to EC50 for antiviral activity against wild type HIV-1 IIIB infected in human MT4 cells; type: toxicity, cell-based; conditions: read-out: Ratio CC50/EC50
Outline: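 Selectivity index calculated as CC50/EC50 ratio, both values from MTT viability readout in MT-4 cells, antiviral arm using wild-type HIV-1 IIIB.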

[4] = test system: Human immunodeficiency virus 1; test: Antiviral activity against HIV-1 harboring L100I mutant infected in human MT4 cells […]; type: functional, organism-based; conditions: Human immunodeficiency virus 1, MT4
[5] = test system: Human immunodeficiency virus 1; test: Antiviral activity against HIV-1 harboring K103N mutant infected in human MT4 cells […]; type: functional, organism-based; conditions: Human immunodeficiency virus 1, MT4
[6] = test system: Human immunodeficiency virus 1; test: Antiviral activity against HIV-1 harboring Y181C mutant infected in human MT4 cells […]; type: functional, organism-based; conditions: Human immunodeficiency virus 1, MT4
[7] = test system: Human immunodeficiency virus 1; test: Antiviral activity against HIV-1 harboring E138K mutant infected in human MT4 cells […]; type: functional, organism-based; conditions: Human immunodeficiency virus 1, MT4
[8] = target: Human immunodeficiency virus type 1 reverse transcriptase (Human immunodeficiency virus 1, UniProt Q72547); test: Inhibition of wild type HIV-1 Reverse transcriptase
[9] = target: Human immunodeficiency virus type 1 reverse transcriptase (Human immunodeficiency virus 1) (UniProt Q72547); test: Potency index, ratio of Nevirapine IC50 to test compound IC50 for inhibition of wild type HIV-1 Reverse transcriptase
[10] = test system: Human immunodeficiency virus 1; test: Antiviral activity against HIV-1 harboring Y188L mutant infected in human MT4 cells assessed as inhibition of virus-induced cytopathic effect by MTT assay; conditions: Human immunodeficiency virus 1, MT4
[11] = test system: Human immunodeficiency virus 1; test: Potency index, ratio of Efavirenz EC50 to test compound EC50 for antiviral activity against HIV-1 harboring K103N mutant infected in human MT4 cells […]; type: functional
[12] = test system: Human immunodeficiency virus 1; test: Potency index, ratio of Efavirenz EC50 to test compound EC50 for antiviral activity against HIV-1 harboring Y188L mutant infected in human MT4 cells […]; type: functional
[13] = test system: Human immunodeficiency virus 1; test: Potency index, ratio of Nevirapine EC50 to test compound EC50 for antiviral activity against HIV-1 harboring E138K mutant infected in human MT4 cells […]; type: functional
[14] = Stability in human plasma assessed as parent compound remaining measured immediately; type: ADME, cell-free; conditions: read-out: Stability
[15] = Stability in human plasma assessed as parent compound remaining measured at 15 mins; type: ADME, cell-free; conditions: read-out: Stability
[16] = Stability in human plasma assessed as parent compound remaining measured at 30 mins; type: ADME, cell-free; conditions: read-out: Stability
[17] = Stability in human plasma assessed as parent compound remaining measured at 60 mins; type: ADME, cell-free; conditions: read-out: Stability
[18] = Stability in human plasma assessed as parent compound remaining measured at 120 mins; type: ADME, cell-free; conditions: read-out: Stability
[19] = Stability in human plasma assessed as parent compound remaining measured at 300 mins; type: ADME, cell-free; conditions: read-out: Stability
[20] = Stability in human plasma assessed as half life; type: ADME, cell-free
[21] = Metabolic stability in human liver microsomes assessed as half life; type: ADME, Microsome
Outline: (§1)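 Incubation with human liver microsomes; half-life obtained from depletion fit (R² reported), intrinsic clearance expressed per mg microsomal protein (μL/min/mg) and scaled to liver (mL/min/kg).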

[22] = Metabolic stability in human microsomes assessed as intrinsic clearance; type: ADME, Microsome; conditions: read-out: CLH; outline: as §1
[23] = Acute toxicity in ICR mouse at 2 g/Kg, po measured for 2 weeks; type: organism-based; conditions: in vivo, 2000 mg/kg, 336 h
Outline: (§2)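 Healthy female and male ICR mice were given a single oral dose of 2 g/kg. Growth, death and toxic symptoms were followed over 2 weeks and compared with a control group.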

[24] = Acute toxicity in ICR mouse assessed as animal death at 2 g/Kg, po measured for 2 weeks; type: organism-based; conditions: in vivo, 2000 mg/kg, 336 h; outline: as §2
[25] = Acute toxicity in ICR mouse assessed as adverse symptoms at 2 g/Kg, po measured for 2 weeks; type: organism-based; conditions: in vivo, 2000 mg/kg, 336 h; outline: as §2
[26] = Acute toxicity in ICR mouse assessed as change in ALT level at 2 g/Kg, po measured after 14 days; type: organism-based; conditions: in vivo, 2000 mg/kg, 336 h, time 14 day
Outline: (§3)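 ICR mice of both sexes received a single oral 2 g/kg dose. On day 14 after dosing, blood was examined for ALT, AST, CREA, UREA and CKMB and compared with control groups.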

[27] = Acute toxicity in ICR mouse assessed as change in AST level at 2 g/Kg, po measured after 14 days; type: organism-based; conditions: in vivo, 2000 mg/kg, 336 h, time 14 day; outline: as §3
[28] = Acute toxicity in ICR mouse assessed as change in CREA level at 2 g/Kg, po measured after 14 days; type: organism-based; conditions: in vivo, 2000 mg/kg, 336 h, time 14 day; outline: as §3
[29] = Acute toxicity in ICR mouse assessed as change in UREA level at 2 g/Kg, po measured after 14 days; type: organism-based; conditions: in vivo, 2000 mg/kg, 336 h, time 14 day; outline: as §3
[30] = Acute toxicity in ICR mouse assessed as change in CKMB level at 2 g/Kg, po measured after 14 days; type: organism-based; conditions: in vivo, 2000 mg/kg, 336 h, time 14 day; outline: as §3
[31] = Acute toxicity in ICR mouse assessed as brain lesion at 2 g/Kg, po measured after 14 days; type: organism-based; conditions: in vivo, 2000 mg/kg, 336 h, time 14 day
Outline: (§4)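 ICR mice, female and male, received one oral 2 g/kg dose. On day 14 after dosing they were dissected, and organs were examined by histopathology against a control group.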

[32] = Acute toxicity in ICR mouse assessed as heart lesion at 2 g/Kg, po measured after 14 days; type: organism-based; conditions: in vivo, 2000 mg/kg, 336 h, time 14 day; outline: as §4
[33] = Acute toxicity in ICR mouse assessed as liver lesion at 2 g/Kg, po measured after 14 days; type: organism-based; conditions: in vivo, 2000 mg/kg, 336 h, time 14 day; outline: as §4
[34] = Acute toxicity in ICR mouse assessed as spleen lesion at 2 g/Kg, po measured after 14 days; type: organism-based; conditions: in vivo, 2000 mg/kg, 336 h, time 14 day; outline: as §4
[35] = Acute toxicity in ICR mouse assessed as lung lesion at 2 g/Kg, po measured after 14 days; type: organism-based; conditions: in vivo, 2000 mg/kg, 336 h, time 14 day; outline: as §4
[36] = Acute toxicity in ICR mouse assessed as […] kidney at 2 g/Kg, po measured after 14 days; type: organism-based; conditions: in vivo, 2000 mg/kg, 336 h, time 14 day; outline: as §4

Work on `CNC(c1ccnc(Nc2ccc(C#N)cc2)n1)c1ccc(-c2ccc(C#N)cc2)cc1OC(F)(F)F` (stereo unspecified) yielded an EC50 [1] of 56 nM, a CC50 [2] of 18000 nM and a selectivity ratio [3] of 313. The EC50 [4] was 1940 nM, the EC50 [5] was 1460 nM and the EC50 [6] was 2220 nM. The EC50 [7] was 320 nM, the IC50 [8] was 2000 nM and the Ratio IC50 [9] was 0.38. For the same compound, the EC50 [10] was at least 7210 nM.

For `C/N=C(/c1ccnc(Nc2ccc(C#N)cc2)n1)c1ccc(-c2ccc(C#N)cc2)cc1Cl`, the EC50 [1] was 6 nM, the CC50 [2] was over 45000 nM and the selectivity ratio [3] was over 7140. The EC50 [4] was 149 nM, the EC50 [5] was 129 nM and the EC50 [6] was 192 nM. The EC50 [7] was 51 nM, the IC50 [8] was 69 nM and the EC50 [10] was 3810 nM.

`COc1cc(-c2ccc(C#N)cc2)ccc1/C(=N\N)c1ccnc(Nc2ccc(C#N)cc2)n1` showed an EC50 [1] of 5 nM, a CC50 [2] of 54000 nM and a selectivity ratio [3] of 11000. For the same compound, the EC50 [4] was 7 nM, the EC50 [5] was 10 nM and the EC50 [6] was 22 nM. For the same compound, the EC50 [7] was 21 nM, the “Ratio EC50” value [11] was 8.6 and the “Ratio EC50” value [12] was 2. For the same compound, the “Ratio EC50” value [13] was 7.5, the IC50 [8] was 81 nM and the remaining at 0 min [14] was 100%. For the same compound, the remaining at 0.25 h [15] was 104%, the remaining at 0.5 h [16] was 101% and the remaining at 1 h [17] was 101%. It also gave a remaining at 2 h [18] of 98.2%, a remaining at 5 h [19] of 94.7% and a half-life [20] of over 5 h. The half-life [21] was 0.625 h, the microsomal CLint [22] was 37 µL/min/mg and the Activity [23] was “Non-toxic”. The Activity [24] was “Non-toxic”, the Activity [25] was “Non-toxic” and the Activity [26] was “Non-toxic”. For the same compound, the Activity [27] was “Non-toxic”, the Activity [28] was “Non-toxic” and the Activity [29] was “Non-toxic”. The Activity [30] was “Non-toxic”, the Activity [31] was “Non-toxic” and the Activity [32] was “Non-toxic”. The Activity [33] was “Non-toxic”, the Activity [34] was “Non-toxic” and the Activity [35] was “Non-toxic”. For the same compound, the Activity [36] was “Non-toxic” and the EC50 [10] was 148 nM.

With `Cc1cc(/C=C/C#N)cc(C)c1Nc1ccnc(Nc2ccc(C#N)cc2)n1` [RILPIVIRINE] the remaining at 0 min [14] was 100%, the remaining at 0.25 h [15] was 102% and the remaining at 0.5 h [16] was 99.4%. The remaining at 1 h [17] was 99.3%, the remaining at 2 h [18] was 95.3% and the remaining at 5 h [19] was 97.4%. It also gave a half-life [20] of over 5 h and a microsomal CLint [22] of 108 µL/min/mg.

Work on `CNC(c1ccnc(Nc2ccc(C#N)cc2)n1)c1ccc(-c2ccc(C#N)cc2)cc1OC` (stereo unspecified) yielded an EC50 [1] of 36 nM, a CC50 [2] of 13000 nM and a selectivity ratio [3] of 354. It also gave an EC50 [4] of 2330 nM, an EC50 [5] of 941 nM and an EC50 [6] of 1300 nM. The EC50 [7] was 224 nM, the IC50 [8] was 963 nM and the Ratio IC50 [9] was 0.78. For the same compound, the EC50 [10] was 7320 nM.

`CNC(c1ccnc(Nc2ccc(C#N)cc2)n1)c1ccc(-c2ccc(C#N)cc2)cc1C(F)(F)F` (stereo unspecified) showed an EC50 [1] of 39 nM, a CC50 [2] of 15000 nM and a selectivity ratio [3] of 363. For the same compound, the EC50 [4] was 2440 nM, the EC50 [5] was 1340 nM and the EC50 [6] was 1180 nM. For the same compound, the EC50 [7] was 184 nM, the IC50 [8] was 495 nM and the Ratio IC50 [9] was 1.5. The EC50 [10] was 7510 nM.

`N#Cc1ccc(Nc2nccc(/C(=N/N)c3ccc(-c4ccc(C#N)cc4)cc3Cl)n2)cc1` gave an EC50 [1] of 6 nM, a CC50 [2] of 212000 nM and a selectivity ratio [3] of 33300. For the same compound, the EC50 [4] was 22 nM, the EC50 [5] was 49 nM and the EC50 [6] was 67 nM. It also gave an EC50 [7] of 76 nM, an IC50 [8] of 36 nM and an EC50 [10] of 778 nM.
